Among the data in ChEMBL document CHEMBL1158591, “Discovery of 2-chloro-N-((4,4-difluoro-1-hydroxycyclohexyl)methyl)-5-(5-fluoropyrimidin-2-yl)benzamide as a potent and CNS penetrable P2X7 receptor antagonist” (Bioorg Med Chem Lett, 2010) are Vdss, bioavailability and Kp values, retold here.

Type in all cases: ADME, organism-based
One data set concerns Rattus norvegicus. Description: Volume of distribution at steady state in Sprague-Dawley rat at 1 mg/kg, iv and po. Particulars: in vivo. Also noted: dose 1 mg/kg. The procedure, abridged: (§1)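 Male Sprague Dawley rats, IV/PO crossover pharmacokinetics, dosed at 1 mpk by each route.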
Data set [1] is described as follows: Oral bioavailability in Sprague-Dawley rat at 1 mg/kg, po. Particulars: in vivo. The procedure, abridged: as §1
Data set [2] in a line: Ratio of drug level in brain to plasma in iv dosed Sprague-Dawley rat. The settings on record: brain and plasma. In short, it runs like this:
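Male Sprague Dawley rats given a steady-state IV infusion. Ratio is compound concentration in brain over that in plasma.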

Broadly, the bioavailability is dose-corrected exposure relative to a reference, in per cent. Read a high bioavailability as much systemic uptake. Broadly, the Kp is tissue or fluid exposure divided by exposure in the circulation. `O=C(NCC1(O)CCC(F)(F)CC1)c1cc(-c2ncc(F)cn2)ccc1Cl` yielded a Vdss in the data set on Rattus norvegicus of 1.3 L/kg. For the same molecule, the bioavailability in data set [1] is 84%. Besides, in data set [2], the Kp worked out at 1.3.
Consider `O=C(NCC1(O)CCCCCC1)c1cc(-c2ncc(F)cn2)ccc1Cl`, for which the Vdss in the data set with Rattus norvegicus was 0.9 L/kg. The molecule further returned a bioavailability in data set [1] of 35%. Moreover, the concentration ratio (Kp) in data set [2] worked out at 0.7.
